Only some compounds are listed: those with a hit (about 2.4% of all), similar ones and a draw of the others.
Casp6 inh – inhibitors of human caspase-6; purified caspase-6, Z-VEID-R110 cleavage fluorescence; inhibition, % at 12.5 µM; hit rate 0.53% among 350,000; P55212;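 active = mean inhibition across replicates at least about 35%, with every replicate also reaching that limit, limit read from the data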;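 also: 0% = median of neutral control wells and 100% = no fluorescence left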
rRNA inh HTS – inhibits bacterial ribosomal RNA function over humanized ribosomes; E. coli WT GFP vs humanized-ribosome RFP mutants, fluorescence, 24 h; active compounds read low; DMSO median 0, no signal -100; hit rate 1.6% among 350,000; GFP signal change (wild-type ribosome), % (test concentration not listed);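 active = significant combined selectivity score with lowered wild-type GFP, culture density cut under 30%, mutant RFP and density less affected; inactive = any of these conditions unmet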
PGC1a acetyl inh – lowers PGC1a acetylation signal in U2OS cells. AlphaScreen anti-acetyl-lysine; with virally co-expressed GCN5 acetyltransferase. inhibition, % at 15.6 µM. hit rate 0.17% among 350,000. AID 651687;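 active = every replicate shows inhibition of at least 40%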;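 also: 0% = neutral control wells and 100% = positive control wells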
ARNT-TACC3 inh – disruptors of human ARNT/TACC3 interaction | inhibition, % at 9.99 µM | Q9Y6A5 | AID 623870 | hit rate 0.66% among 390,000 | AlphaScreen His-ARNT PAS-B/GST-TACC3 binding, luminescence; TACC3 fragment carries E629A point mutation;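 active = mean inhibition of replicates at least 50% and at least half of replicates each reaching 50%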;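 also: 0% = complete ARNT plus TACC3 wells and 100% = ARNT alone without TACC3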
S100A4 inh HTS – blocks human S100A4 binding to myosin IIA peptide. P26447. S100A4/TAMRA-MyoIIA peptide fluorescence polarization. inhibition, % at 10.7 µM. hit rate 0.14% among 360,000. AID 652163;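 active = mean inhibition of at least 70% across replicates, with every replicate also reaching that level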
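Material: S100A4 monomer protein | Medium: HEPES pH 7.2 with CaCl2, KCl, NaCl, DTT, Triton | Reagent: Labelled myosin peptide probe, 5 nM | Doses: One dose per compound | Times: 5 min incubation before reading | Benchmarks: Neutral control DMSO, positive control TFP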
ERAP1 inh – inhibitors of human ERAP1 aminopeptidase; Q9NZ08; recombinant ERAP1, Leu-AMC fluorescence, 60 min; inhibition, % at 10.7 µM; hit rate 0.15% among 340,000; AID 652197;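 active = mean replicate inhibition of at least 30%, or all replicates individually reaching that 30% level; inactive = mean below 30% and not every replicate reaching it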;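 also: 0% = neutral control wells and 100% = L-leucinethiol positive control wells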
Target sequence (Q9NZ08 whole entry, looked up): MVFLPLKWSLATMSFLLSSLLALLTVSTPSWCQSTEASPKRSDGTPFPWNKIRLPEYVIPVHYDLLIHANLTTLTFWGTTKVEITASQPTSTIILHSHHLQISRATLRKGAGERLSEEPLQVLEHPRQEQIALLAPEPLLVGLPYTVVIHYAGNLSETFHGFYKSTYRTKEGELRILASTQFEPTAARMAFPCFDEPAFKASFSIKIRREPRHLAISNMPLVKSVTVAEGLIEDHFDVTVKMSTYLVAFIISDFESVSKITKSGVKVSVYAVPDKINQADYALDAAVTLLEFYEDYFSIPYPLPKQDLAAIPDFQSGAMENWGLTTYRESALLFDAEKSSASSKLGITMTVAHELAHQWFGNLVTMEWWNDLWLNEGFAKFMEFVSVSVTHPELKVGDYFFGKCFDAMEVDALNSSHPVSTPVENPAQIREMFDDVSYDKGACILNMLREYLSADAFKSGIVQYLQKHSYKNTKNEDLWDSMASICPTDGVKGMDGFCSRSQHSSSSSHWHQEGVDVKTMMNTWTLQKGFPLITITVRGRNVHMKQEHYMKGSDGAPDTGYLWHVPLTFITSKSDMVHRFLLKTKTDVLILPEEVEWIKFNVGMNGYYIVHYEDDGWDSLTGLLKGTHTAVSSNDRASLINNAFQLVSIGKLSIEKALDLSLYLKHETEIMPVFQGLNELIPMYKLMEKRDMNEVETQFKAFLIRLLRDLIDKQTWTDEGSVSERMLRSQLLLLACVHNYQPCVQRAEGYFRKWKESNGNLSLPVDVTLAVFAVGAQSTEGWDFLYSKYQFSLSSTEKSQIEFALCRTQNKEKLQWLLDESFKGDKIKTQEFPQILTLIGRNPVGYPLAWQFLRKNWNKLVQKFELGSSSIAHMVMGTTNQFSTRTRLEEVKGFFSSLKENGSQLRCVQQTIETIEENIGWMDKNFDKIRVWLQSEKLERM
ARNT Alpha ctr – counter-screen for ARNT/TACC3 inhibitors: AlphaScreen artifacts; shares compounds with ARNT-TACC3 inh; His-ARNT PASB-GST AlphaScreen artifact counter-screen, luminescence; AC50, µM (titrated, usually from 68 µM), for the others: at the top dose activity change, negative = signal decrease; hit rate 50% among 1,200; AID 651705;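 active = every separate test run was called active for a drop in luminescence, with AC50 within twice the top valid dose, actives reach about 71 µM in these data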
Numbers without * were called inactive; · = no result shown; [ ] = dose if it differs, or a comment.

SMILES | Casp6 inh | rRNA inh HTS | PGC1a acetyl inh | ARNT-TACC3 inh | S100A4 inh HTS | ERAP1 inh | ARNT Alpha ctr
O=C1/C(=C\c2ccc(O)c(O)c2)SC(=S)N1Cc1ccccc1 | 25 | -20 | 6 | 11 | -5 | -1 | ·
COc1ccc(NC(=O)N(C)C[C@@H]2Oc3c(NS(=O)(=O)c4ccc(Cl)cc4)cccc3C(=O)N([C@@H](C)CO)C[C@@H]2C)cc1 | 0 | 0 | -4 | 5 | -10 | 2 | ·
O=S(=O)(N[C@@H]1CC[C@H](CCn2cc(-c3ccccn3)nn2)O[C@H]1CO)c1cccc(F)c1 | 0 | 1 | -6 | 84* | -3 | 0 | 44µM*
O=C(CCl)N1N=C(c2cccs2)CC1c1ccco1 (stereo not drawn) | 9 | 8 | -39 | 6 | 4 | 0 | ·
Cc1ccc(S(=O)(=O)Nc2cc(C)c(O)cc2C)cc1 | · | -15 | 5 | · | -5 | -6 | ·
Cc1cccc(C(=O)Nc2nnc(-c3ccncc3)o2)c1 | 3 | -40 | 8 | 62* | -1 | 3 | -27%
Cc1ccc2nc(SCC(=O)N/N=C/c3ccco3)cc(C)c2c1 | 0 | -3 | · | 6 | 0 | 6 | ·
Cc1c(Cl)cccc1N=c1c([N+](=O)[O-])nn(-c2ccccc2)n1O | 4 | -9 | 6 | -5 | 7 | 2 | ·
C[C@@H](NC(=O)[C@@H]1[C@@H](CO)[C@@H]2Cn3c(ccc(-c4cccnc4)c3=O)[C@H]1N2C)c1ccccc1 | 0 | 0 | · | -3 | 2 | -2 | ·
O=C(NC[C@@H]1[C@@H](c2ccccc2)[C@@H](CO)N1Cc1ccccn1)C1CC1 | -2 | 2 | 10 | 23 | 10 | -2 | ·
COc1cc2c(cc1OC)CN(C(=O)/C=C/c1ccccc1[N+](=O)[O-])CC2 | 1 | -7 | · | -5 | 8 | -2 | ·
COc1ccccc1OCc1nc(C#N)c(NCCCn2ccnc2)o1 | -17 | -3 | 1 | 34* | -2 | -4 | -10%
COc1ccc(C(=O)Nc2nc3ccccc3[nH]2)cc1S(=O)(=O)N1CCOCC1 | 3 | -13 | -9 | 51* | -2 | 0 | -29%
O=C(COC(=O)c1ccc([N+](=O)[O-])s1)NCc1ccccc1 | · | · | · | 26* | · | · | -3%
C[C@@H](Nc1nc(-c2ccccn2)nnc1-c1ccccc1)c1ccccc1 | · | · | · | · | · | · | 2.4µM*
COc1cc(/C=N/NC(=O)CCN2CCN(c3ccccc3)CC2)cc(OC)c1OC | 8 | -3 | · | 38* | -4 | -4 | 56µM*
O=C(O)c1ncn(Cc2ccccc2)c1C(=O)O | · | · | -16 | 62* | · | · | -23%
COc1cc(CN2CCN(Cc3ccc(C(F)(F)F)cc3)CC2)cc(OC)c1OC | 0 | 4 | · | 2 | 4 | 1 | ·
O=C(Cc1ccccn1)N1CC2(C1)[C@@H](c1ccccc1)[C@@H](CO)N2C(=O)c1cccnc1 | 1 | 2 | 3 | · | 14 | -1 | ·
C[C@@H]1CCCCO[C@@H](CN(C)C(=O)CCCN(C)C)[C@H](C)CN([C@@H](C)CO)C(=O)c2cc(NC(=O)NC3CCCCC3)ccc2O1 | 1 | 4 | · | 1 | -11 | -1 | ·
Cc1ccc(NC(=O)c2sc(Cl)nc2C)c(C)c1 | · | · | -5 | -2 | · | · | ·
O=C(Nc1nc(-c2ccccn2)cs1)c1ccc(Cl)s1 | -4 | -58 | -3 | 59* | -7 | · | 28µM*
C#CCOc1ccc(OC)cc1C(c1c(C)[nH][nH]c1=O)c1c(C)[nH][nH]c1=O | · | · | 16 | 37* | · | · | 2%
CC(C)NC(=O)N(C)C[C@@H]1Oc2c(NC(=O)Nc3cccc4ccccc34)cccc2C(=O)N([C@H](C)CO)C[C@@H]1C | -3 | -1 | 0 | 5 | -10 | 3 | ·
Cn1c(O)c(C2=c3ccccc3=NC2=O)[nH]c1=S | · | · | · | 2 | · | · | ·
SMILES | Casp6 inh | rRNA inh HTS | PGC1a acetyl inh | ARNT-TACC3 inh | S100A4 inh HTS | ERAP1 inh | ARNT Alpha ctr
Cc1ccc(C)c(Sc2ccc(S(=O)(=O)Nc3ccc(C(=O)O)cc3)cc2)c1 | 27 | · | -1 | · | -7 | 4 | ·
CCCN1[C@@H]2Cn3c(ccc(-c4ccc(F)cc4)c3=O)[C@H]1[C@@H](C(=O)NCC)[C@@H]2CO | -1 | 0 | 0 | · | 0 | 1 | ·
Cc1ccccc1C(=O)Nc1ccc(C(=O)N/N=C/c2ccc(O)cc2)cc1 | 6 | 1 | · | 1 | 0 | -1 | ·
COc1ccc(S(=O)(=O)Nc2ccc3c(c2)C(=O)N([C@@H](C)CO)C[C@H](C)[C@H](CN(C)C(=O)NC(C)C)O3)cc1 | -4 | 5 | 0 | 23 | 26 | 7 | ·
CN(C)C(=O)[C@@H]1[C@@H](CO)[C@@H]2Cn3c(cccc3=O)[C@@H]2N1C(=O)C1CCCC1 | · | 2 | 6 | · | -5 | · | ·
C[C@@H]1CN([C@H](C)CO)C(=O)c2cc(NC(=O)c3ccccc3)ccc2O[C@@H](C)CCCCO[C@H]1CN(C)C(=O)Nc1ccc2c(c1)OCO2 | 3 | -2 | -7 | 0 | -7 | 0 | ·
Cc1cccnc1Nc1nc(-c2ccccn2)cs1 | · | · | -47 | 69* | · | · | 5.3µM*
COc1ccccc1NC(=O)CSc1ccc(-c2ccccn2)nn1 | -8 | -24 | · | 55* | -1 | 3 | 14µM*
O=C(CCS(=O)(=O)c1ccc(Br)cc1)NCCc1ccccc1 | -2 | -1 | 3 | -4 | 1 | 2 | ·
Cc1cccc(Nc2nc(-c3ccccn3)nnc2-c2ccccc2)n1 | · | · | · | · | · | · | 0.53µM*
COc1ccc(S(=O)(=O)N(C)C[C@@H]2Oc3ccc(NC(=O)Nc4ccc(C(F)(F)F)cc4)cc3CC(=O)N([C@@H](C)CO)C[C@@H]2C)cc1 | 2 | 5 | 22 | -1 | -6 | -4 | ·
CN(Cc1cn(C)nc1-c1cccc(Cl)c1)Cc1nccn1C | -2 | 2 | -7 | 8 | -4 | -3 | ·
c1ccc(CCNc2nc(-c3ccccn3)nnc2-c2ccccc2)cc1 | · | · | · | · | · | · | 2.5µM*
COc1ccc(NC(=O)N(C)C[C@H]2Oc3c(NS(=O)(=O)c4ccc(F)cc4)cccc3C(=O)N([C@H](C)CO)C[C@H]2C)cc1 | · | 4 | -4 | 6 | · | · | ·
CC1=Nn2c(nnc2-c2ccccn2)SC1 | · | · | · | 44* | · | · | -15%
COc1ccc(-c2cnc3c(c2)C(=O)N([C@H](C)CO)C[C@@H](C)[C@H](CN(C)Cc2cccnc2)O3)cc1 | -1 | 4 | 2 | 108* | 39 | -1 | -3%[38 µM]
CCc1cc(C(=O)c2ccc(OC)cc2)c(NC(=O)CN2CCCC2)s1 | -4 | -4 | · | 17 | -7 | -1 | ·
Cc1nc2ccccc2n1CC(=O)c1ccc(O)c(O)c1 | 22 | -8 | · | 57* | 1 | 0 | 1%
Cc1noc(C)c1NC(=O)N(C)C[C@@H]1OCCCC[C@@H](C)Oc2ccc(NC(=O)Nc3ccc4c(c3)OCO4)cc2C(=O)N([C@H](C)CO)C[C@@H]1C | 1 | 1 | 20 | -7 | 27 | -1 | ·
O=C(CN1C(=O)CCC1=O)Nc1nc(-c2ccccn2)cs1 | -4 | 5 | -5 | 59* | -17 | · | 34µM*
O=c1[nH]c(-c2ccccn2)nc2ccccc12 | · | · | · | 64* | · | · | -13%
